From ChEMBL document CHEMBL1132120, “Identification of highly selective inhibitors of collagenase-1 from combinatorial libraries of diketopiperazines” (J Med Chem, 1999)

Experiments:
Interstitial collagenase = target: T1, Interstitial collagenase (Homo sapiens, UniProt P03956); experiment: Inhibitory activity against Matrix metalloprotease-1
T1 sequence (P03956 whole entry): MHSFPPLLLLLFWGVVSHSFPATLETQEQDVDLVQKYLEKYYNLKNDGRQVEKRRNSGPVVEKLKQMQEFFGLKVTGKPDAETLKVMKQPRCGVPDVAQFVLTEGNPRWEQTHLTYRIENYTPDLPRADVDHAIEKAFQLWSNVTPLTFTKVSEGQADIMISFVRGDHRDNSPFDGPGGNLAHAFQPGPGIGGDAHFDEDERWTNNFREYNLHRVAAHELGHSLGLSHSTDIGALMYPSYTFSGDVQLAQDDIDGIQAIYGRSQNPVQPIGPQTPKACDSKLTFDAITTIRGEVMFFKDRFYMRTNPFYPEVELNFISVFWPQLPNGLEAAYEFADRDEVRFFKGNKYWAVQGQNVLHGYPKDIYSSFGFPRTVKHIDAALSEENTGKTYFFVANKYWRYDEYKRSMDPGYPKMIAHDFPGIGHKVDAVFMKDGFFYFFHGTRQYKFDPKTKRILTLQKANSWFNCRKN
In short: (§1)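 Recombinant enzymes: C-terminally truncated collagenase-1, gelatinase-B and stromelysin. IC50 from nonlinear fit of rate versus inhibitor concentration to v = V0/(1+[I]/IC50). Values are the average of two or more independent determinations, SD ±20% or better.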

[1] = target: Matrix metalloproteinase-9 (Homo sapiens, UniProt P14780); experiment: Inhibitory activity against Matrix metalloprotease-9; set-up: species or system Komagataella pastoris; in short: as §1
Sequence of Matrix metalloproteinase-9 (P14780 whole entry): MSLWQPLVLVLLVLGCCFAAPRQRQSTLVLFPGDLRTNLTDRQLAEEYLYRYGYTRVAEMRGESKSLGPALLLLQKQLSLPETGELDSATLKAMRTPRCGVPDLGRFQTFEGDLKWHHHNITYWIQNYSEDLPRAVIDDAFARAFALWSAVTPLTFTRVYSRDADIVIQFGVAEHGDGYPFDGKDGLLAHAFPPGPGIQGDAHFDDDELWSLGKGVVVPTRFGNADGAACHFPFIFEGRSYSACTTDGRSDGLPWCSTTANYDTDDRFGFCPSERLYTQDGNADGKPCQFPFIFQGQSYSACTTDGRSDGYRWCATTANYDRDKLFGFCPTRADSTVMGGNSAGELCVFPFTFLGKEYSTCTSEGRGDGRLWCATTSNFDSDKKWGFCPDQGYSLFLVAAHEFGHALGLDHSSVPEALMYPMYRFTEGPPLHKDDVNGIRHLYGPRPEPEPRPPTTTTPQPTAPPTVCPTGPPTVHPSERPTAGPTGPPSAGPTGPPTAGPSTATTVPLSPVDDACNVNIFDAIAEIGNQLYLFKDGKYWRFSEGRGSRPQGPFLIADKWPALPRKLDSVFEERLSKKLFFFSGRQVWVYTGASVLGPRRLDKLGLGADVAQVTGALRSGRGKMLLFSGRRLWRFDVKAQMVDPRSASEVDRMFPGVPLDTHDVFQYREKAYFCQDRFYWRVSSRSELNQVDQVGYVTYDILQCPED

[2] = Inhibitory activity against stromelysin.; in short: as §1

IC50 [2] [nM] | Compound | IC50 (Interstitial collagenase) [nM] | IC50 [1] [nM]
 | CC(C)(C)NC(=O)C(Cc1ccccc1)N1C(=O)[C@H](CS)NC(=O)[C@@H]1Cc1ccc([N+](=O)[O-])cc1 (some centres undefined) | 37 | 1200
 | CC(C)(C)NC(=O)C(C1CC1)N1C(=O)[C@H](CS)NC(=O)[C@@H]1Cc1ccc([N+](=O)[O-])cc1 (some centres undefined) | 37 | 1180
> 20000 | CCCN1C(=O)[C@H](CS)NC(=O)[C@@H]1Cc1ccc([N+](=O)[O-])cc1 | 65 | 2900
 | COc1ccc(C(C(=O)NC(C)(C)C)N2C(=O)[C@H](CS)NC(=O)[C@@H]2Cc2ccc([N+](=O)[O-])cc2)cc1 (some centres undefined) | 21 | 1300
 | CC(C)(C)NC(=O)C(c1ccc(-c2ccccc2)cc1)N1C(=O)[C@H](CS)NC(=O)[C@@H]1Cc1ccc([N+](=O)[O-])cc1 (some centres undefined) | 102 | 4300
 | CC(C)(C)NC(=O)C(c1ccccc1)N1C(=O)[C@H](CS)NC(=O)[C@@H]1Cc1ccc([N+](=O)[O-])cc1 (some centres undefined) | 25 | 1300
 | CCCCCCCC(C(=O)NC(C)(C)C)N1C(=O)[C@H](CS)NC(=O)[C@@H]1Cc1ccc([N+](=O)[O-])cc1 (some centres undefined) | 36 | 1500
> 20000 | O=C1N[C@@H](CS)C(=O)N(Cc2ccc3ccccc3n2)[C@H]1Cc1ccc([N+](=O)[O-])cc1 | 74 | 1700
 | CC(C)CC(C(=O)NC(C)(C)C)N1C(=O)[C@H](CS)NC(=O)[C@@H]1Cc1ccc([N+](=O)[O-])cc1 (some centres undefined) | 24 | 570
 | CC(C)(C)NC(=O)C(c1ccc(Oc2ccccc2)cc1)N1C(=O)[C@H](CS)NC(=O)[C@@H]1Cc1ccc([N+](=O)[O-])cc1 (some centres undefined) | 108 | 4400
 | CCc1ccc(C(C(=O)NC(C)(C)C)N2C(=O)[C@H](CS)NC(=O)[C@@H]2Cc2ccc([N+](=O)[O-])cc2)cc1 (some centres undefined) | 41 | 2600
3800 | COc1ccc(CN2C(=O)[C@H](CS)NC(=O)[C@@H]2CC2CCCCC2)cc1 |  | 
> 40000 | CCCN1C(=O)[C@H](CS)NC(=O)[C@@H]1Cc1ccc(NC(C)=O)cc1 | > 40000 | > 40000
4000 | COc1ccc(CN2C(=O)[C@H](CS)NC(=O)[C@@H]2Cc2ccccc2)cc1 | 110 | 400
 | CCCCOc1ccc(C(C(=O)NC(C)(C)C)N2C(=O)[C@H](CS)NC(=O)[C@@H]2Cc2ccc([N+](=O)[O-])cc2)cc1 (some centres undefined) | 73 | 3200
> 40000 | COc1ccc(CN2C(=O)[C@H](CS)NC(=O)[C@@H]2Cc2ccc([N+](=O)[O-])cc2)cc1 | 47 | 1200
1100 | COc1ccc(CSC[C@H]2C(=O)N[C@@H](CS)C(=O)N2Cc2ccc(OC)cc2)cc1 | 310 | 52
